Laboratory results from ChEMBL document CHEMBL1155472, “Versatile synthesis of new cytotoxic agents structurally related to hemiasterlins” (Bioorg Med Chem Lett, 2010).
Calls of active or inactive are those of the source. The rule behind the calls is not given here.

Experiments:
[1] = Cytotoxicity against human UCI101 cells after 2 days by Alamar blue staining; assay type: functional, cell-based; settings: UCI101, 48 h
How it was run: (§1)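 UCI-101 human ovarian cancer cells and N1–S1 rat hepatoma cells were exposed to a range of concentrations for 2 days. Growth suppression was read by Alamar blue staining, with each concentration run in triplicate, and plotted against concentration.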

[2] = Cytotoxicity against rat N1S1 cells after 2 days by Alamar blue staining; assay type: functional, cell-based; settings: N1-S1, 48 h; how it was run: as §1
UCI101 = experiment: Cytotoxicity against human UCI101 cells at 1 mM after 2 days by Alamar blue staining; assay type: functional, cell-based; how it was run: as §1
N1S1 = experiment: Cytotoxicity against rat N1S1 cells at 1 mM after 2 days by Alamar blue staining; assay type: functional, cell-based; how it was run: as §1
[3] = Inhibition of tubulin polymerization at 5 uM
How it was run: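 Tubulin polymerization was run with a commercial polymerization assay kit, and polymerization curves were recorded over time. Colchicine and paclitaxel were run alongside as reference controls.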

[4] = Cell cycle arrest in human UCI101 cells assessed as accumulation at G2 phase at 10 nM after 16 hrs using ethidium bromide staining by FACS analysis; assay type: functional, cell-based
[5] = Cell cycle arrest in human UCI101 cells assessed as accumulation at G2 phase at 20 nM after 16 hrs using ethidium bromide staining by FACS analysis; assay type: functional, cell-based
[6] = Cell cycle arrest in human UCI101 cells assessed as accumulation at G2 phase at 25 nM after 16 hrs using ethidium bromide staining by FACS analysis; assay type: functional, cell-based

With `C/C(=C\[C@H](C(C)C)N(C)C(=O)[C@@H](NC(=O)C(C)NC(C)(C)c1ccc2ccccc2c1)C(C)(C)C)C(=O)O` (stereo partly drawn) the IC50 [1] was 200 nM and the IC50 [2] was 200 nM.
For `C/C(=C\[C@H](C(C)C)N(C)C(=O)[C@@H](NC(=O)C(C)NC1CCCCC1)C(C)(C)C)C(=O)O` (mixture of isomers), the Activity (UCI101) was “Not toxic” and the Activity (N1S1) was “Not toxic”.
With `CC(NC(C)(C)c1ccccc1)C(=O)N[C@H](C(=O)N(C)c1cccc(C(=O)O)c1)C(C)C` (stereo partly drawn) the Activity (UCI101) was “Not toxic” and the Activity (N1S1) was “Not toxic”.
With `C/C(=C\[C@H](C(C)C)N(C)C(=O)[C@@H](NC(=O)[C@H](C)NC(C)(C)c1ccccc1)C(C)(C)C)C(=O)O` the IC50 [1] was 200 nM and the IC50 [2] was 200 nM.
In the case of `C/C(=C\[C@H](C(C)C)N(C)C(=O)[C@@H](NC(=O)[C@@H](C)NC(C)(C)c1ccccc1)C(C)(C)C)C(=O)O`, the IC50 [2] is reported as 20 nM, the Activity [3] is reported as “Active” and the Activity [4] is reported as “Active”. The Activity [5] was “Active” and the Activity [6] was “Active”.
In the case of `C/C(=C\[C@H](C(C)C)N(C)C(=O)[C@@H](NC(=O)[C@@H](C)NC(C)(C)c1ccccc1)C(C)C)C(=O)O`, the IC50 [1] is reported as 20 nM, the inhibition [3] is reported as “Active” and the Activity [4] is reported as 4.7%. It also gave an Activity [5] of 11% and an Activity [6] of 12%.
